Bioassay records deposited in PubChem by several laboratories.
Only some compounds are listed: those with a hit (about 3.3% of all), similar ones and a draw of the others.
sPLA2-III inh: human group III sPLA2 inhibitors, primary screen, biochemical, QFRET, BODIPY PC-A2 liposome substrate; Group 3 secretory phospholipase A2 (Homo sapiens), Q9NZ20; QFRET BODIPY PC-A2 liposome hydrolysis, fluorescence; inhibition, % at 12.2 µM; 370,000 tested, 0.56% active;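 active means inhibition above mean plus 3 SD of compounds lying within the high and low control bounds, cut at about 19% in these data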
Hep lipid drop: inhibitors of hepatocyte lipid droplet formation, primary screen, imaging, high-throughput imaging, BODIPY stain | AID 1656, 2009 | 240,000 tested, 0.4% active | AML12 mouse hepatocytes, oleate lipid droplets | inhibition, % at 6.5 µM;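 active means lipid droplet intensity inhibited by at least 50%, with more than 500 cells counted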
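Assay system: AML12 mouse liver cells | Compound: 6.5 µM single-point dosing | Schedule: Overnight exposure | Technique: Fluorescence imaging, 20x objective, two fields per well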
HTR2A ag: mouse Htr2a agonists via beta-arrestin recruitment, primary screen, cell-based, luminescence | AID 624169, 2012 | 360,000 tested, 0.66% active | activation, % at 7.6 µM | 5-hydroxytryptamine receptor 2A (Mus musculus), P35363 | CHO-K1 mHTR2A beta-arrestin complementation; percent of 30 µM serotonin response;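 active means activation above a run cutoff, the mean activation of all tested compounds plus 3 SD, cut at about 14% in these data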
Target sequence (P35363 whole entry, looked up): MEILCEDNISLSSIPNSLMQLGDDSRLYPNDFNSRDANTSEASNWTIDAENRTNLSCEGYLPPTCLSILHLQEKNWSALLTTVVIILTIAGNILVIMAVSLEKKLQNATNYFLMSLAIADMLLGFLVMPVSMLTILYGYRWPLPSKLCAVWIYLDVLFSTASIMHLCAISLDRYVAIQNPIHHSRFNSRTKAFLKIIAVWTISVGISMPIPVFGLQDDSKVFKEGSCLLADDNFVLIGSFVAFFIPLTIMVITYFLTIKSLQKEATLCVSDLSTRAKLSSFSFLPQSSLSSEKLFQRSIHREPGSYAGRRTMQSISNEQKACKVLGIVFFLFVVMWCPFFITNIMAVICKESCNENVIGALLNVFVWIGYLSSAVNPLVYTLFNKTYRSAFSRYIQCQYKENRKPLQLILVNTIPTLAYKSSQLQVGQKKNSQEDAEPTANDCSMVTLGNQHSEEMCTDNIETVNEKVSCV
CendR NRP1 mod: modulators of CendR peptide binding to NRP-1, primary screen, biochemical, fluorescence polarization, uHTS | Neuropilin-1 (Homo sapiens), O14786 | FAM-RPARPAR peptide binding to NRP-1 | inhibition, % at 25 µM | 360,000 tested, 0.85% active;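 active means inhibition or corrected inhibition above about 18%, plus a signal ratio from 0.5 to 1.5, limit read from the data, passing the limit was not always enough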
PfM18AAP inh: PfM18AAP inhibitors, malaria aminopeptidase, primary screen, biochemical, QFRET, recombinant enzyme | H-Glu-NHMec fluorogenic cleavage | M18 aspartyl aminopeptidase (Plasmodium falciparum 3D7) | inhibition, % at 7.35 µM | AID 1822, 2009 | 290,000 tested, 1.2% active;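 active means inhibition above the campaign mean inhibition over all tested compounds plus 3 SD, cut at about 28% in these data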
Arr AP2 block: inhibitors of beta-arrestin/AP2 binding, primary screen, biochemical, GPCR trafficking, flow cytometry. beta-arrestin 1 C-terminal peptide binding to AP2 beta2-adaptin appendage (human). FITC-arrestin peptide / GST-AP2 beads; AP2 beta2 appendage carries R879A mutation. inhibition, % at 10 µM. 340,000 tested, 0.31% active. AID 504490, 2011;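 active means inhibition above a set limit, near 3 SD of compounds lacking own fluorescence, cut at about 54% in these data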
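test system = AP2 appendage R879A on GSH beads | buffer or medium = PBS plus Tween 20 (0.05%) and BSA (0.1%) | incubation = 12 min plus 1 h, RT | detection = bead flow cytometry, FITC channel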
sPLA2 confirm: human group III sPLA2 inhibitors, confirmation, biochemical, QFRET, triplicate | shares compounds with sPLA2-III inh | inhibition, % at 12.2 µM | 2,000 tested, 34% active | recombinant hGIII-sPLA2, BODIPY PC-A2 QFRET fluorescence;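 active means mean inhibition across triplicates above the hit cutoff set in the earlier primary screen, cut at about 19% in these data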
535nm interf: 535nm fluorescence optical interference, confirmation, artefact control for HGIII-sPLA2 inhibitor project, biochemical, QFRET | shares compounds with sPLA2-III inh | BODIPY FL product fluorescence interference | inhibition, % at 12.2 µM | 2,000 tested, 8.5% active;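 active means average inhibition above the solvent-only control mean plus 3 SD, cut at about 6% in these data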
BODIPY interf DR: 535nm fluorescence optical interference, dose response, artefact control for HGIII-sPLA2 inhibitor project, biochemical, QFRET. shares compounds with sPLA2-III inh. BODIPY FL product fluorescence interference, cell-free. IC50, µM. 240 tested, under 10 active. AID 743455, 2014;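 active means IC50 at or below 10 µM; inactive means IC50 above 10 µM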
Hits are given with their value.

How did CCC(=O)Nc1cccc(NC(=S)NC(=O)c2ccc(Cl)cc2Cl)c1 do in these assays?
sPLA2-III inh: 21.0; Hep lipid drop: inactive; HTR2A ag: inactive; CendR NRP1 mod: inactive; PfM18AAP inh: inactive; Arr AP2 block: inactive; sPLA2 confirm: inactive; 535nm interf: inactive

Results for Cc1ccc(-n2c(-c3cn(C)nc3C)n[nH]c2=S)cc1 ?
Hep lipid drop: inactive; PfM18AAP inh: inactive

Results for N#CC(C(=S)Nc1ccccc1)c1nc2ccccc2[nH]1 (configuration not stated) ?
sPLA2-III inh: 28; Hep lipid drop: inactive; HTR2A ag: inactive; CendR NRP1 mod: inactive; PfM18AAP inh: inactive; Arr AP2 block: inactive; sPLA2 confirm: inactive; 535nm interf: 7.4

How did Cc1ccc(N(CC(=O)NCc2ccco2)C(=O)CCC(=O)Nc2ccccn2)cc1C do in these assays?
sPLA2-III inh: inactive; HTR2A ag: inactive; CendR NRP1 mod: inactive; PfM18AAP inh: inactive; Arr AP2 block: inactive

How did C=C(C)c1cccc(C(C)(C)NC(=O)NC(c2ccccc2)c2ccc(OC)cc2)c1 (configuration not stated) do in these assays?
sPLA2-III inh: inactive; Hep lipid drop: inactive; HTR2A ag: inactive; CendR NRP1 mod: inactive; PfM18AAP inh: inactive; Arr AP2 block: inactive

How did CC(C)(Oc1ccc(Cl)cc1)C(=O)NC1CCSC1=O (configuration not stated) do in these assays?
Hep lipid drop: inactive; HTR2A ag: inactive; CendR NRP1 mod: inactive; PfM18AAP inh: inactive; Arr AP2 block: inactive

What do the screens show for `O=C(NCc1ccccc1)[C@H]1CCCN1C(=O)[C@H]1CCCN1C(=O)c1ccc(F)c(F)c1`?
sPLA2-III inh: inactive

What do the screens show for `O=C(CN1C(=O)CSc2ccc(S(=O)(=O)N3CCOCC3)cc21)N1CCCCC1`?
sPLA2-III inh: inactive; Hep lipid drop: inactive; HTR2A ag: inactive; CendR NRP1 mod: inactive; PfM18AAP inh: inactive; Arr AP2 block: inactive

How did CC(=O)N1CCN(C(=O)c2ccc(S(=O)(=O)Nc3ccccc3C)cc2)CC1 do in these assays?
sPLA2-III inh: inactive; HTR2A ag: inactive; CendR NRP1 mod: inactive; Arr AP2 block: inactive

What do the screens show for `CCOC(=O)C1CCN(C(=O)COC(=O)CSc2ccc([N+](=O)[O-])cc2)CC1`?
sPLA2-III inh: inactive; HTR2A ag: inactive; CendR NRP1 mod: inactive; Arr AP2 block: inactive

Results for CCOc1cc(N2CCOCC2)c(OCC)cc1NC(=O)c1ccc(OCc2c(C)noc2C)c(OC)c1 ?
sPLA2-III inh: 20; Hep lipid drop: inactive; HTR2A ag: inactive; CendR NRP1 mod: inactive; PfM18AAP inh: inactive; Arr AP2 block: inactive; sPLA2 confirm: inactive; 535nm interf: inactive

What do the screens show for `COc1ccc(CCNC(=O)Nc2nc(C(N)COCc3ccccc3)cs2)cc1OC` (configuration not stated)?
sPLA2-III inh: inactive; HTR2A ag: inactive; CendR NRP1 mod: inactive

How did CCCCCN=C(N)N/N=C/c1c[nH]c2ccc(OC)cc12 do in these assays?
sPLA2-III inh: 28; HTR2A ag: inactive; CendR NRP1 mod: inactive; Arr AP2 block: inactive; sPLA2 confirm: 40; 535nm interf: inactive

How did CCCCc1ccc(NC(=S)N2CCCC2)cc1 do in these assays?
sPLA2-III inh: 20; Hep lipid drop: inactive; HTR2A ag: inactive; CendR NRP1 mod: inactive; PfM18AAP inh: inactive; Arr AP2 block: inactive; sPLA2 confirm: inactive; 535nm interf: inactive

How did O=C(NC1CCCC1)c1cc(-c2ccc(Cl)cc2)on1 do in these assays?
sPLA2-III inh: 19.4; Hep lipid drop: inactive; HTR2A ag: inactive; CendR NRP1 mod: inactive; PfM18AAP inh: inactive; Arr AP2 block: inactive; sPLA2 confirm: inactive; 535nm interf: inactive

How did CC(C)NC(=S)N/N=C/c1cc(Br)ccc1O do in these assays?
sPLA2-III inh: 29.0; Hep lipid drop: inactive; HTR2A ag: inactive; CendR NRP1 mod: inactive; PfM18AAP inh: inactive; Arr AP2 block: inactive; sPLA2 confirm: inactive; 535nm interf: inactive

What do the screens show for `CCOC(=O)c1c(C)[nH]c(C(=O)N/N=C/c2cc([N+](=O)[O-])ccc2O)c1C`?
sPLA2-III inh: 24; Hep lipid drop: inactive; HTR2A ag: inactive; CendR NRP1 mod: inactive; PfM18AAP inh: inactive; Arr AP2 block: inactive; sPLA2 confirm: inactive; 535nm interf: 6.1

Results for CCOC(=O)C[C@@H]1OC[C@H](Cc2ccccc2)N1S(=O)(=O)c1ccc(C)cc1 ?
sPLA2-III inh: inactive; HTR2A ag: inactive; CendR NRP1 mod: inactive

How did COC(=O)C1CC(=O)c2sccc2C1 (configuration not stated) do in these assays?
sPLA2-III inh: 20; Hep lipid drop: inactive; HTR2A ag: inactive; CendR NRP1 mod: inactive; PfM18AAP inh: inactive; Arr AP2 block: inactive; sPLA2 confirm: inactive; 535nm interf: inactive

Results for NNC(=O)c1cc2c(s1)CCCCCC2 ?
sPLA2-III inh: inactive; HTR2A ag: inactive; CendR NRP1 mod: inactive; PfM18AAP inh: inactive; Arr AP2 block: inactive

What do the screens show for `O=C(NC(=S)NNC(=O)c1cc2ccccc2cc1O)c1ccco1`?
sPLA2-III inh: 21; Hep lipid drop: inactive; HTR2A ag: inactive; CendR NRP1 mod: inactive; PfM18AAP inh: inactive; Arr AP2 block: inactive; sPLA2 confirm: 28; 535nm interf: inactive; BODIPY interf DR: inactive

What do the screens show for `Cc1ccc(NC(=O)[C@H]2CC(=O)O[C@@H]2c2ccccc2)cc1C`?
sPLA2-III inh: inactive

What do the screens show for `Nc1ccc2c(c1)C(=O)c1cc(N)c(Cl)cc1-2`?
sPLA2-III inh: 29.1; HTR2A ag: inactive; CendR NRP1 mod: inactive; Arr AP2 block: inactive; sPLA2 confirm: 30.9; 535nm interf: 8.2
